Experimental data from article PMC5855950 (RNA, 2018).

Columns and labels:
DsRedCAG250 Drosophila = test: Climbing ability assay, DsRedCAG250 Drosophila; format: in vivo; conditions: 100 µM at third instar larval stage; elav>DsRedCAG250 flies at 5, 10 and 15 dpe
In short: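 Flies carried elav-GAL4 and UAS-DsRedCAG250 and were reared at 25°C. Larval dosing was a 2 h feed of third instar larvae on peptide in 2% sucrose at room temperature, with climbing tested at 5, 10 and 15 dpe. Adult dosing: 5 or 10 dpe flies were starved 8 h, then fed overnight on peptide-sucrose filter paper, and tested at 10 or 15 dpe.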

HBB mRNA = test: Real-time PCR: HBB mRNA expression in HEK293 cells; format: cell-based, human; conditions: three repeats
In short: (§1)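 RNA was extracted from HEK293 cells with TRIzol. One µg was reverse transcribed using random hexamer primers. GADD45A and HBB transcripts were quantified with TaqMan gene expression probes on a real-time PCR system.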

Htt-exon1Q93 Drosophila = test: Pseudopupil assay, Htt-exon1Q93 Drosophila; format: in vivo; conditions: 100 µM at third instar larval stage, 1 dpe adults
In short: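 Flies were raised at 21.5°C. Third instar larvae fed 2 h at room temperature on peptide in 2% sucrose solution. Rhabdomeres per ommatidium were counted by pseudopupil assay at 1 dpe for Htt-exon1Q93 flies and 12 dpe for flMJDQ84 flies. Experiments were repeated at least three times (n = 10 fly heads), as mean ± SEM, one-way ANOVA with Tukey test.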

GADD45A mRNA = test: Real-time PCR: GADD45A mRNA expression in HEK293 cells; format: cell-based, human; conditions: three repeats
In short: as §1

[1] = tested on: EGFPCAG78-expressing HEK293 cells; test: LDH assay: suppression of death of EGFPCAG78-expressing HEK293 cells; format: cell-based, human; conditions: scrambled control, Supplemental Fig. S1
In short: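 HEK293 cells were grown in DMEM with 10% FBS at 37°C and 5% CO2 and seeded at 1 × 10^5 per well. They were lipofected with pEGFPCAG78, and TAT-peptide was added immediately after at 0.1–25 µM (8 levels). LDH activity in the medium was read at 72 h and normalised to the no-peptide control. IC50 came from variable-slope nonlinear regression; at least 3 repeats.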

For “YGRKKRRQRRRGGEDIKSRVEAASILYFIKKK [TAT-BIND-S]”, the “climbing defects, larval treatment” value (DsRedCAG250 Drosophila) was “had no effect”, the “HBB mRNA expression” value (HBB mRNA) was “no significant change” and the “retinal degeneration, Htt-exon1Q93” value (Htt-exon1Q93 Drosophila) was “but not TAT-BIND-S”. For the same sequence, the “GADD45A mRNA expression” value (GADD45A mRNA) was “no significant change” and the “effect on cell death” value [1] was “did not suppress or elicit cell death”.
